Drug metabolism data for one molecule are collected here from ChEMBL document CHEMBL3526048, “In vitro metabolism of rivoglitazone, a novel peroxisome proliferator-activated receptor γ agonist, in rat, monkey, and human liver microsomes and freshly isolated hepatocytes” (Drug Metab Dispos, 2011).

The target in data set [1] is T1, UDP-glucuronosyltransferase 1A3 (Homo sapiens, UniProt P35503).
T1 sequence (P35503 whole entry): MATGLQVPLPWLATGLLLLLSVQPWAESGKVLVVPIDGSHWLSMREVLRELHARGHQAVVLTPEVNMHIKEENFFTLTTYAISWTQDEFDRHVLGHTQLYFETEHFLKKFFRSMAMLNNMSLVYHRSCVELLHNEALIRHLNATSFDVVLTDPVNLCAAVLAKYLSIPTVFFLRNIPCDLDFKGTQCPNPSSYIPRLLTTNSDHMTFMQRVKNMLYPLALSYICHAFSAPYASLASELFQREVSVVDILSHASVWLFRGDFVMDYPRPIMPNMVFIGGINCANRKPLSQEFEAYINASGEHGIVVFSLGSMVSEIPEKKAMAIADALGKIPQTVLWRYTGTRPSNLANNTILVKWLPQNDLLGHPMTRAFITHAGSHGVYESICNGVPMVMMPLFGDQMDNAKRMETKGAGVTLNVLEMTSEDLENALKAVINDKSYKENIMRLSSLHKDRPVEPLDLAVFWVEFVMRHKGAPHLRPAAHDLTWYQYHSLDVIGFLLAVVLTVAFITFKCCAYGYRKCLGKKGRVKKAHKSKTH
Description: Activity of human UGT1A3 expressed in microsomes isolated from baculovirus infected insect cell assessed as enzyme-mediated 5-(4-((6-hydroxy-1-methyl-1H-benzo[d]imidazol-2-yl)methoxy)benzyl)thiazolidine-2,4-dione formation at 20 uM after 4 hrs by radio-HPLC/LC-MS/MS analysis in presence of NADPH-generating system/SAM. The data set is classed as ADME.

Data set [2] concerns the target T2, UDP-glucuronosyltransferase 2B7 (Homo sapiens, UniProt P16662).
T2 sequence (P16662 whole entry): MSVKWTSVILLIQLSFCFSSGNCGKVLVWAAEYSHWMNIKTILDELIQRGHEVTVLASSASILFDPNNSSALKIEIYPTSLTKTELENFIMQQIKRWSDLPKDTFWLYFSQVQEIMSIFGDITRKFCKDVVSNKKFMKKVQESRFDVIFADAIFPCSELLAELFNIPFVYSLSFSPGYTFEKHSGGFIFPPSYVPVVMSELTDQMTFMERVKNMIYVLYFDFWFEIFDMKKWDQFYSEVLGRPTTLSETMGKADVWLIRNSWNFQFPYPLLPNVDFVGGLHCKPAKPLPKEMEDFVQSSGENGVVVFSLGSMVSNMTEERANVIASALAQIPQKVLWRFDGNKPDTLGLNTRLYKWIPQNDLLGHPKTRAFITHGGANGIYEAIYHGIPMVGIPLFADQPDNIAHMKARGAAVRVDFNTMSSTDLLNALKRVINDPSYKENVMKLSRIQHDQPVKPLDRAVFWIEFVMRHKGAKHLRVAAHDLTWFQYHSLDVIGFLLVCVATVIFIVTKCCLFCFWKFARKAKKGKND
Description: Activity of human UGT2B7 expressed in microsomes isolated from baculovirus infected insect cell assessed as enzyme-mediated 2-amino-3-((1-carboxy-2-(4-((6-methoxy-1-methyl-1H-benzo[d]imidazol-2-yl)methoxy)phenyl)ethyl)disulfanyl)propanoic acid formation at 20 uM after 4 hrs by radio-HPLC/LC-MS/MS analysis in presence of UDPGA and UDPGA/SAM. The data set is classed as ADME.

Data set [3] has as its target T3, UDP-glucuronosyltransferase 1A6 (Homo sapiens, UniProt P19224).
T3 sequence (P19224 whole entry): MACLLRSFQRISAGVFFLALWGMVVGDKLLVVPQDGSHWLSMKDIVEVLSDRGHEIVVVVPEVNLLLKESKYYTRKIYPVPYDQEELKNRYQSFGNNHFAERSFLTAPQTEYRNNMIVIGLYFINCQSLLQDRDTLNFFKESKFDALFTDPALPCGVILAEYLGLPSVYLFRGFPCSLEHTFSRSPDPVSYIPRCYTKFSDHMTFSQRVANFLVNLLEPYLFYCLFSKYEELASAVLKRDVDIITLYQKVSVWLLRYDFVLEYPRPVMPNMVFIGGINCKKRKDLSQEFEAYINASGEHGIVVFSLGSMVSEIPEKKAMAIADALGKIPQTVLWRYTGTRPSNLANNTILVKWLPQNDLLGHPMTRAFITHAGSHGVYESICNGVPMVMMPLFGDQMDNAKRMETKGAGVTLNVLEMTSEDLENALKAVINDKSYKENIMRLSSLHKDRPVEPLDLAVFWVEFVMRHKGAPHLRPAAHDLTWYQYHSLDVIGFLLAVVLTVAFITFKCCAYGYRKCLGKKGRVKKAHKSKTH
Description: Activity of human UGT1A6 expressed in microsomes isolated from baculovirus infected insect cell assessed as enzyme-mediated (2S,3S,4S,5R,6R)-3,4,5-trihydroxy-6-(5-(4-((6-methoxy-1-methyl-1H-benzo[d]imidazol-2-yl)methoxy)benzyl)-2,4-dioxothiazolidin-3-yl)tetrahydro-2H-pyran-2-carboxylic acid formation at 20 uM after 4 hrs by radio-HPLC/LC-MS/MS analysis in presence of UDPGA. The data set is classed as ADME.

The next data set concerns the target Cytochrome P450 3A5 (Homo sapiens, UniProt P20815). Briefly: Activity of human CYP3A5 expressed in microsomes isolated from baculovirus infected insect cell assessed as enzyme-mediated 5-(4-((6-methoxy-1H-benzo[d]imidazol-2-yl)methoxy)benzyl)thiazolidine-2,4-dione formation at 20 uM after 2 hrs by radio-HPLC/LC-MS/MS analysis in presence of NADPH-generating system and NADPH-generating system/SAM. The data set is classed as ADME. An outline of the steps:
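cDNA-expressed human CYP3A5 in baculovirus-insect-cell microsomes (1 mg/ml protein) was incubated with [¹⁴C]rivoglitazone (20 μM) in 50 mM potassium phosphate (pH 7.4) or 100 mM Tris-HCl (pH 7.5). NADPH-generating system: 2 mM NADP⁺, 20 mM glucose 6-phosphate, 2 units/ml G6PDH, 10 mM MgCl₂. Incubation ran 2 h at 37°C with shaking; insect-cell control supersomes served as control. Acetonitrile stop, supernatant concentrated, then radio-HPLC, LC-MS and LC-MS/MS.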

Data set [4] can be described thus: Drug metabolism in human hepatocytes assessed as formation of 2-mercapto-3-(4-((6-methoxy-1-methyl-1H-benzo[d]imidazol-2-yl)methoxy)phenyl)propanoic acid at 30 uM after 3 hrs by radio-HPLC/LC-MS/MS analysis in presence of UDPGA, UDPGA/SAM and NADPH-generating system. It is filed as ADME, cell-based, Hepatocyte.

SMILES strings stand for the structures.

Sequence of Cytochrome P450 3A5 (P20815 whole entry): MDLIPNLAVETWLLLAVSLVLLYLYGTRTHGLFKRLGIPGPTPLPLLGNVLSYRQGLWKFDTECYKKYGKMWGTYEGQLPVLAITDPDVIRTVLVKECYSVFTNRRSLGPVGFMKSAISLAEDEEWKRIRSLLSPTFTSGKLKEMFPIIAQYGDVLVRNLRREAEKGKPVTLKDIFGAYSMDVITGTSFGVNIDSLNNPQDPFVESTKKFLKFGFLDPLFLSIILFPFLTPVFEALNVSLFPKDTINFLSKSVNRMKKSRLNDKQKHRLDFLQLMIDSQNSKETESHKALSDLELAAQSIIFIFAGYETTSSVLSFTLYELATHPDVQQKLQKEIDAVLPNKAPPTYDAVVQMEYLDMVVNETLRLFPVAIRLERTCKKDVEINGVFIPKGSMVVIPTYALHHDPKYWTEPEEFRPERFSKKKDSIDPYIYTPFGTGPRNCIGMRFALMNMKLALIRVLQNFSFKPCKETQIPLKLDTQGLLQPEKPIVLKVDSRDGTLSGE

Consider `COc1ccc2nc(COc3ccc(C[14CH]4SC(=O)NC4=O)cc3)n(C)c2c1.Cl` (racemic), for which the Drug metabolism entry in data set [1] is “metabolite_not_detected”; in data set [2], “metabolite_not_detected”; in data set [3], “metabolite_not_detected”; at Cytochrome P450 3A5 it was “metabolite_detected”; in data set [4], “metabolite_not_detected”.
